Measurements reported in ChEMBL document CHEMBL4619746, “Discovery and biological evaluation of proteolysis targeting chimeras (PROTACs) as an EGFR degraders based on osimertinib and lenalidomide” (Bioorg Med Chem Lett, 2020).
The source made the active and inactive calls. No cut-off for these calls is given here.

How the values were obtained:
[1] = system: PC-9; test: Antiproliferative activity against human PC9 cells harboring EGFRDel19 mutant by MTT assay; assay type: functional, cell-based
In short: (§1)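 MTT proliferation read-out in human NSCLC lines: PC9 (EGFR Del19), HCC827 (EGFR Del E746-A750) and H1975 (EGFR L858R/T790M). IC50 values are in μM and reported as mean ± SD from n = 3.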

[2] = system: Protein cereblon/Epidermal growth factor receptor (Homo sapiens), P00533+Q96SW2 [UNDEFINED MUTATION]; test: Protac activity at CRBN/EGFR exon 19 deletion mutant in human PC9 cells assessed as increase in degradation of EGFR at 10 uM incubated for 24 hrs by Western blot analysis; assay type: cell-based; details: PC-9
In short: (§2)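 PC9 (EGFR Del19) and H1975 (EGFR L858R/T790M) cells exposed to 10 μM compound for 24 h. Cell lysates analysed for EGFR protein by western blot.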

[3] = system: Protein cereblon/Epidermal growth factor receptor (Homo sapiens), P00533+Q96SW2 [L858R,T790M]; test: Protac activity at CRBN/EGFR L858R/T790M mutant in human H1975 cells assessed as induction of degradation of EGFR at 10 uM incubated for 24 hrs by Western blot analysis; assay type: cell-based; in short: as §2
[4] = system: HCC827; test: Antiproliferative activity against human HCC827 cells harboring EGFRDel19 mutant by MTT assay; assay type: functional, cell-based; in short: as §1
[5] = system: NCI-H1975; test: Antiproliferative activity against human NCI-H1975 cells harboring EGFR L858R/T790M double mutant by MTT assay; assay type: functional, cell-based; in short: as §1
[6] = system: Protein cereblon/Epidermal growth factor receptor (Homo sapiens), P00533+Q96SW2 [UNDEFINED MUTATION]; test: Protac activity at CRBN/EGFR exon 19 deletion mutant in human PC9 cells assessed as induction of degradation of EGFR by measuring fold change in EGFR protein expression at 3 uM incubated for 6 hrs by Western blot analysis relative to control (reference value: 1); assay type: cell-based; details: PC-9
In short: (§3)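 PC9 cells (EGFR Del19) exposed for 6 h to six concentrations from 0.1 μM to 10 μM. EGFR protein measured by western blot relative to untreated control. DC50 and Dmax derived from the concentration-response.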

[7] = system: Protein cereblon/Epidermal growth factor receptor (Homo sapiens), P00533+Q96SW2 [UNDEFINED MUTATION]; test: Protac activity at CRBN/EGFR exon 19 deletion mutant in human PC9 cells assessed as induction of degradation of EGFR by measuring fold change in EGFR protein expression at 1 uM incubated for 6 hrs by Western blot analysis relative to control (reference value: 1); assay type: cell-based; details: PC-9; in short: as §3
[8] = system: Protein cereblon/Epidermal growth factor receptor (Homo sapiens), P00533+Q96SW2 [UNDEFINED MUTATION]; test: Protac activity at CRBN/EGFR exon 19 deletion mutant in human PC9 cells assessed as induction of degradation of EGFR at 0.3 uM pretreated with proteasome inhibitor, MG-132 for 2 hrs followed by incubation with compound for 6 hrs by Western blot analysis; assay type: cell-based; details: PC-9
In short: (§4)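 PC9 cells pretreated for 2 h with proteasome inhibitor MG-132 (10 μM) or lenalidomide (10 μM), then given 0.3 μM PROTAC for 6 h. EGFR levels read by western blot.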

[9] = system: Protein cereblon/Epidermal growth factor receptor (Homo sapiens), P00533+Q96SW2 [UNDEFINED MUTATION]; test: Protac activity at CRBN/EGFR exon 19 deletion mutant in human PC9 cells assessed as induction of degradation of EGFR by measuring fold change in EGFR protein expression at 0.1 uM incubated for 6 hrs by Western blot analysis relative to control (reference value: 1); assay type: cell-based; details: PC-9; in short: as §3
[10] = system: Protein cereblon/Epidermal growth factor receptor (Homo sapiens), P00533+Q96SW2 [UNDEFINED MUTATION]; test: Protac activity at CRBN/EGFR exon 19 deletion mutant in human PC9 cells assessed as induction of degradation of EGFR at 0.3 uM incubated for 24 hrs by DAPI-staining based immunofluorescence microscopy; assay type: cell-based; details: PC-9
[11] = target: Protein cereblon/Epidermal growth factor receptor (Homo sapiens, UniProt P00533+Q96SW2); test: (§5) Protac activity at CRBN/EGFR exon 19 deletion mutant in human PC9 cells assessed as induction of degradation of EGFR incubated for 6 hrs by Western blot analysis; assay type: cell-based; details: pc-9; in short: as §3
[12] = system: Protein cereblon/Epidermal growth factor receptor (Homo sapiens), P00533+Q96SW2 [UNDEFINED MUTATION]; test: as §5; assay type: cell-based; details: PC-9; in short: as §3
[13] = system: Protein cereblon/Epidermal growth factor receptor (Homo sapiens), P00533+Q96SW2 [UNDEFINED MUTATION]; test: Protac activity at CRBN/EGFR exon 19 deletion mutant in human PC9 cells assessed as induction of degradation of EGFR at 0.3 uM incubated for 6 hrs by Western blot analysis relative to control; assay type: cell-based; details: PC-9
In short: (§6)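 Time course in PC9 cells at a fixed 0.3 μM. Cells harvested at the indicated time points and EGFR protein quantified by western blot relative to control.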

[14] = system: Protein cereblon/Epidermal growth factor receptor (Homo sapiens), P00533+Q96SW2 [UNDEFINED MUTATION]; test: Protac activity at CRBN/EGFR exon 19 deletion mutant in human PC9 cells assessed as induction of degradation of EGFR assessed as fold change in EGFR protein expression at 0.3 uM incubated for 1 hr by Western blot analysis relative to control (reference value: 1); assay type: cell-based; details: PC-9; in short: as §6
[15] = system: Protein cereblon/Epidermal growth factor receptor (Homo sapiens), P00533+Q96SW2 [UNDEFINED MUTATION]; test: Protac activity at CRBN/EGFR exon 19 deletion mutant in human PC9 cells assessed as induction of degradation of EGFR assessed as fold change in EGFR protein expression at 0.3 uM incubated for 48 hrs by Western blot analysis relative to control (reference value: 1); assay type: cell-based; details: PC-9; in short: as §6
[16] = system: Protein cereblon/Epidermal growth factor receptor (Homo sapiens), P00533+Q96SW2 [UNDEFINED MUTATION]; test: Protac activity at CRBN/EGFR exon 19 deletion mutant in human PC9 cells assessed as induction of degradation of EGFR by measuring fold change in EGFR protein expression at 0.3 uM incubated for 6 hrs by Western blot analysis relative to control (reference value: 1); assay type: cell-based; details: PC-9; in short: as §3
[17] = system: Protein cereblon/Epidermal growth factor receptor (Homo sapiens), P00533+Q96SW2 [UNDEFINED MUTATION]; test: Protac activity at CRBN/EGFR exon 19 deletion mutant in human PC9 cells assessed as induction of degradation of EGFR at 0.3 uM pretreated with proteasome inhibitor, lenalidomide for 2 hrs followed by incubation with compound for 6 hrs by Western blot analysis; assay type: cell-based; details: PC-9; in short: as §4
[18] = system: Protein cereblon/Epidermal growth factor receptor (Homo sapiens), P00533+Q96SW2 [UNDEFINED MUTATION]; test: Protac activity at CRBN/EGFR exon 19 deletion mutant in human PC9 cells assessed as induction of degradation of EGFR assessed as fold change in EGFR protein expression at 0.3 uM incubated for 3 hrs by Western blot analysis relative to control (reference value: 1); assay type: cell-based; details: PC-9; in short: as §6
[19] = system: Protein cereblon/Epidermal growth factor receptor (Homo sapiens), P00533+Q96SW2 [UNDEFINED MUTATION]; test: Protac activity at CRBN/EGFR exon 19 deletion mutant in human PC9 cells assessed as induction of degradation of EGFR assessed as fold change in EGFR protein expression at 0.3 uM incubated for 12 hrs by Western blot analysis relative to control (reference value: 1); assay type: cell-based; details: PC-9; in short: as §6
[20] = system: Protein cereblon/Epidermal growth factor receptor (Homo sapiens), P00533+Q96SW2 [UNDEFINED MUTATION]; test: Protac activity at CRBN/EGFR exon 19 deletion mutant in human PC9 cells assessed as induction of degradation of EGFR by measuring fold change in EGFR protein expression at 10 uM incubated for 6 hrs by Western blot analysis relative to control (reference value: 1); assay type: cell-based; details: PC-9; in short: as §3
[21] = system: PC-9; test: Induction of cell cycle arrest in human PC9 cells harboring EGFRDel19 mutant assessed as accumulation in G0/G1 phase at 0.5 uM incubated for 24 hrs by confocal microscopy; assay type: functional, cell-based
In short: (§7)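 PC9 cells were exposed to 0.5 μM test agent for 24 h. Cell cycle distribution and apoptosis were then read on an ImageXpress Micro Confocal/Widefield high-content imaging system.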

[22] = system: Protein cereblon/Epidermal growth factor receptor (Homo sapiens), P00533+Q96SW2 [UNDEFINED MUTATION]; test: Protac activity at CRBN/EGFR exon 19 deletion mutant in human PC9 cells assessed as induction of degradation of EGFR assessed as fold change in EGFR protein expression at 0.3 uM incubated for 24 hrs by Western blot analysis relative to control (reference value: 1); assay type: cell-based; details: PC-9; in short: as §6
[23] = system: PC-9; test: Induction of apoptosis in human PC9 cells harboring EGFRDel19 mutant at 0.5 uM incubated for 24 hrs by confocal microscopy relative to control; assay type: functional; in short: as §7

`C=CC(=O)Nc1cc(Nc2nccc(-c3cn(C)c4ccccc34)n2)c(OC)cc1N(C)CCN(C)CCOCCOCC(=O)Nc1cccc2c1CN(C1CCC(=O)NC1=O)C2=O` (stereo not drawn) was tested, and the IC50 [1] was 1420 nM, the Activity [2] was “Active” and the Activity [3] was “Active”. It also gave an IC50 [4] of 1870 nM and an IC50 [5] of 1390 nM.

For `C=CC(=O)Nc1cc(Nc2nccc(-c3cn(C)c4ccccc34)n2)c(OC)cc1N(C)CCN(C)CCOCCOCCOCCOCC(=O)Nc1cccc2c1CN(C1CCC(=O)NC1=O)C2=O` (stereo not drawn), the fold change (FC) [6] was 0.49, the fold change (FC) [7] was 0.82 and the Activity [8] was “inactive”. For the same compound, the fold change (FC) [9] was 0.61, the Activity [10] was “Active” and the DC50 [11] was 161 nM. The Activity [12] was “Dose-dependent effect”, the Emax [13] was 56 to 68% and the IC50 [1] was 413 nM. The fold change (FC) [14] was 0.96, the Activity [2] was “Active” and the fold change (FC) [15] was 0.57. The Activity [3] was “Active”, the fold change (FC) [16] was 0.32 to 0.44 and the Activity [17] was “inactive”. It also gave a fold change (FC) [18] of 1.01, a fold change (FC) [19] of 1.39 and a fold change (FC) [20] of 0.39. For the same compound, the Activity [21] was “Active”, the fold change (FC) [22] was 0.52 and the Activity [23] was 38.6%. The IC50 [4] was 1340 nM and the IC50 [5] was 657 nM.

In the case of `C=CC(=O)Nc1cc(Nc2nccc(-c3cn(C)c4ccccc34)n2)c(OC)cc1N(C)CCN(C)CCOCCOCCOCC(=O)Nc1cccc2c1CN(C1CCC(=O)NC1=O)C2=O` (stereo not drawn), the IC50 [1] is reported as 1120 nM, the Activity [2] is reported as “Active” and the Activity [3] is reported as “Active”. The IC50 [4] was 1610 nM and the IC50 [5] was 1700 nM.
